# Data taken from ChEMBL document CHEMBL1126988, “Quinolone antibacterials containing the new 7-[3-(1-aminoethyl)-1- pyrrolidinyl] side chain: the effects of the 1-aminoethyl moiety and its stereochemical configurations on potency and in vivo efficacy” (J Med Chem, 1993).
# Legend:
# Type in all cases: functional
# [1] = tested on: Escherichia coli; assay: Antibacterial activity against Escherichia coli Vogel after subcutaneous administration in mouse; conditions: for ED50: Escherichia coli, sc, read-out: PD50
# [2] = tested on: Streptococcus pyogenes; assay: Antibacterial activity measured as mouse protection against Streptococcus pyogenes C 203 after subcutaneous administration; conditions: for ED50: Streptococcus pyogenes, C 203, sc, read-out: PD50
# [3] = tested on: Enterobacter cloacae; assay: Minimum inhibitory concentration in vitro against Enterobacter cloacae MA 2646
# [4] = tested on: Escherichia coli; assay: Antibacterial activity in vitro against Escherichia coli Vogel
# In short: (§1)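 Standard microtitration broth assay against a panel of 10 Gram-positive and Gram-negative organisms. MIC read in µg/mL and averaged over multiple experiments.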
# [5] = tested on: Pseudomonas aeruginosa; assay: Minimum inhibitory concentration was evaluated in vitro against Pseudomonas aeruginosa UI-18; in short: as §1
# [6] = tested on: Providencia rettgeri; assay: Minimum inhibitory concentration was evaluated in vitro against Providencia rettgeri M1771; in short: as §1
# [7] = tested on: Klebsiella pneumoniae; assay: Minimum inhibitory concentration was evaluated in vitro against Klebsiella pneumoniae MGH2; in short: as §1
# [8] = tested on: Staphylococcus aureus; assay: Minimum inhibitory concentration was evaluated in vitro against Staphylococcus aureus H 228; in short: as §1
# [9] = tested on: Escherichia coli; assay: Antibacterial activity against Escherichia coli Vogel after oral administration in mouse; conditions: for ED50: Escherichia coli, po, read-out: PD50
# [10] = tested on: Streptococcus pyogenes; assay: Minimum inhibitory concentration was evaluated in vitro against Streptococcus pyogenes C 203; in short: as §1
# [11] = tested on: Staphylococcus aureus; assay: Minimum inhibitory concentration was evaluated in vitro against Staphylococcus aureus UC 76; in short: as §1
# [12] = tested on: Streptococcus pneumoniae; assay: Minimum inhibitory concentration was evaluated in vitro against Streptococcus pneumoniae SV-1; in short: as §1
# [13] = tested on: Enterococcus faecalis; assay: Minimum inhibitory concentration was evaluated in vitro against Enterococcus faecalis MGH-2; in short: as §1
# [14] = tested on: Streptococcus pyogenes; assay: Compounds were evaluated in vivo for antibacterial activity for mouse protection against Streptococcus pyogenes C 203 after oral administration; conditions: for ED50: Streptococcus pyogenes, C 203, po, read-out: PD50
# [15] = Enterobacter cloacae, read-out: MIC
# [16] = Escherichia coli, read-out: MIC
# [17] = Pseudomonas aeruginosa, read-out: MIC
# [18] = Providencia rettgeri, read-out: MIC
# [19] = Klebsiella pneumoniae, read-out: MIC
# [20] = Staphylococcus aureus, read-out: MIC
# [21] = Streptococcus pyogenes, read-out: MIC
# [22] = Streptococcus pneumoniae, read-out: MIC
# [23] = Enterococcus faecalis, read-out: MIC
Structure (SMILES),ED50 [1],ED50 [2],"MIC [3, 15]","MIC [4, 16]","MIC [5, 17]","MIC [6, 18]","MIC [7, 19]","MIC [8, 20]",ED50 [9],"MIC [10, 21]","MIC [11, 20]","MIC [12, 22]","MIC [13, 23]",ED50 [14],also measured
COc1c(N2CCC(C)(CN)C2)c(F)cc2c(=O)c(C(=O)O)cn(C3CC3)c12 (configuration not stated),3 mg/kg,1 mg/kg,0.1 µg/mL,0.1 µg/mL,1.6 µg/mL,0.4 µg/mL,0.2 µg/mL,0.025 µg/mL,18 mg/kg,0.013 µg/mL,0.006 µg/mL,0.013 µg/mL,0.025 µg/mL,5 mg/kg,
CNCC1CCN(c2nc3c(cc2F)c(=O)c(C(=O)O)cn3C2CC2)C1 (configuration not stated),1 mg/kg,7 mg/kg,0.2 µg/mL,0.1 µg/mL,0.8 µg/mL,0.4 µg/mL,0.2 µg/mL,0.2 µg/mL,3 mg/kg,0.05 µg/mL,0.025 µg/mL,0.025 µg/mL,0.2 µg/mL,21 mg/kg,
CCNCC1CCN(c2cc3c(c(N)c2F)c(=O)c(C(=O)O)cn3C2CC2)C1 (configuration not stated),3 mg/kg,11 mg/kg,0.1 µg/mL,0.1 µg/mL,1.6 µg/mL,0.8 µg/mL,0.4 µg/mL,0.2 µg/mL,90 mg/kg,0.1 µg/mL,0.025 µg/mL,0.05 µg/mL,0.05 µg/mL,> 100 mg/kg,
NC1CCN(c2c(F)cc3c(=O)c(C(=O)O)cn(C4CC4)c3c2F)C1 (configuration not stated),,2 mg/kg,0.025 µg/mL,,0.1 µg/mL,0.05 µg/mL,,,1 mg/kg,,,,0.05 µg/mL,8 mg/kg,
CNCC1CCN(c2cc3c(cc2F)c(=O)c(C(=O)O)cn3C2CC2)C1 (configuration not stated),2 mg/kg,5 mg/kg,0.2 µg/mL,0.1 µg/mL,0.8 µg/mL,0.4 µg/mL,0.2 µg/mL,0.2 µg/mL,35 mg/kg,0.05 µg/mL,0.025 µg/mL,0.05 µg/mL,0.1 µg/mL,> 50 mg/kg,
CN[C@H](C)[C@@H]1CCN(c2c(F)cc3c(=O)c(C(=O)O)cn(C4CC4)c3c2OC)C1,3 mg/kg,1 mg/kg,0.1 µg/mL,0.1 µg/mL,3.1 µg/mL,0.4 µg/mL,0.2 µg/mL,0.05 µg/mL,12 mg/kg,0.025 µg/mL,0.013 µg/mL,0.013 µg/mL,0.05 µg/mL,4 mg/kg,
CCn1cc(C(=O)O)c(=O)c2cc(F)c(N3CCC(N)C3)c(OC)c21 (configuration not stated),7 mg/kg,25 mg/kg,0.2 µg/mL,0.2 µg/mL,0.8 µg/mL,0.4 µg/mL,0.2 µg/mL,0.2 µg/mL,13 mg/kg,0.2 µg/mL,0.05 µg/mL,0.4 µg/mL,0.4 µg/mL,74 mg/kg,
CCN[C@H](C)[C@H]1CCN(c2nc3c(cc2F)c(=O)c(C(=O)O)cn3-c2ccc(F)cc2F)C1 (racemic),13 mg/kg,2 mg/kg,0.8 µg/mL,0.4 µg/mL,3.1 µg/mL,1.6 µg/mL,0.8 µg/mL,0.05 µg/mL,25 mg/kg,0.1 µg/mL,0.013 µg/mL,0.1 µg/mL,0.2 µg/mL,2 mg/kg,
CCn1cc(C(=O)O)c(=O)c2cc(F)c(N3CCC(C(C)NC)C3)c(OC)c21 (racemic),4 mg/kg,0.3 mg/kg,0.8 µg/mL,0.2 µg/mL,1.6 µg/mL,0.4 µg/mL,0.2 µg/mL,0.025 µg/mL,22 mg/kg,0.013 µg/mL,0.003 µg/mL,0.013 µg/mL,0.025 µg/mL,2 mg/kg,
CCNCC1CCN(c2nc3c(cc2F)c(=O)c(C(=O)O)cn3C2CC2)C1 (configuration not stated),1 mg/kg,8 mg/kg,0.2 µg/mL,0.1 µg/mL,0.8 µg/mL,0.8 µg/mL,0.2 µg/mL,0.1 µg/mL,7 mg/kg,0.2 µg/mL,0.05 µg/mL,0.1 µg/mL,0.1 µg/mL,17 mg/kg,
CCN[C@@H](C)[C@@H]1CCN(c2nc3c(cc2F)c(=O)c(C(=O)O)cn3C2CC2)C1,,,,,,,,,,,,,,,PD50 [1]: 1 mg/kg; PD50 [2]: 9 mg/kg; MIC [3]: 0.2 µg/mL; MIC [4]: 0.2 µg/mL; MIC [5]: 3.1 µg/mL; MIC [6]: 1.6 µg/mL; MIC [7]: 0.4 µg/mL; MIC [8]: 0.2 µg/mL; PD50 [9]: 3 mg/kg; MIC [10]: 0.4 µg/mL; MIC [11]: 0.1 µg/mL; MIC [12]: 0.1 µg/mL; MIC [13]: 0.2 µg/mL; PD50 [14]: 15 mg/kg
